In ChEMBL document CHEMBL4266053, “Puromycins B-E, Naturally Occurring Amino-Nucleosides Produced by the Himalayan Isolate Streptomyces sp. PU-14G” (J Nat Prod, 2018):
Converted amounts (≈) assume the structure as drawn. The source made the active and inactive calls. The calls are words filed in the database; no cut-off is given here.

What was measured:
[1] = tested on: PC-3; experiment: Cytotoxicity against human PC3 cells assessed as decrease in cell viability at 100 uM after 48 hrs; format: functional, cell-based
Procedure, shortened: (§1)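 Cell viability measured in triplicate after 48 h exposure to a single 100 μM concentration. Actinomycin D served as the positive control.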

[2] = tested on: A549; experiment: Cytotoxicity against human A549 cells assessed as decrease in cell viability at 100 uM after 48 hrs; format: functional, cell-based; procedure, shortened: as §1
[3] = tested on: Mycolicibacterium aurum; experiment: Antimycobacterial activity against Mycobacterium aurum ATCC 23366 after 16 to 48 hrs; format: functional
Procedure, shortened: (§2)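 Bacterial MIC assay run in triplicate and read after 16−48 h incubation. Kanamycin and ampicillin served as positive controls.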

[4] = tested on: Micrococcus luteus; experiment: Antibacterial activity against Micrococcus luteus NRRL B-287 after 16 to 48 hrs; format: functional; procedure, shortened: as §2
[5] = tested on: Staphylococcus aureus; experiment: Antibacterial activity against Staphylococcus aureus ATCC 6538 after 16 to 48 hrs; format: functional; procedure, shortened: as §2
[6] = tested on: Bacillus spizizenii; experiment: Antibacterial activity against Bacillus subtilis ATCC 6633 after 16 to 48 hrs; format: functional; procedure, shortened: as §2
[7] = tested on: A549; experiment: Cytotoxicity against human A549 cells assessed as decrease in cell viability after 48 hrs; format: functional, cell-based; conditions: A549, 48 h
Procedure, shortened: (§3)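 Human cancer cell line viability assay run in triplicate with 48 h compound exposure. IC50 derived from viability data. Actinomycin D served as the positive control.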

[8] = tested on: PC-3; experiment: Cytotoxicity against human PC3 cells assessed as decrease in cell viability after 48 hrs; format: functional, cell-based; conditions: PC-3, 48 h; procedure, shortened: as §3

| SMILES | Activity [1] | Activity [2] | MIC [3] [µM] | MIC [4] [µM] | MIC [5] [µM] | MIC [6] [µM] | IC50 [7] [nM] | IC50 [8] [nM] |
| --- | --- | --- | --- | --- | --- | --- | --- | --- |
| CC(=O)N[C@@H](CC(C)C)C(=O)N[C@H]1[C@@H](O)[C@H](n2cnc3c(N(C)C)ncnc32)O[C@@H]1CO | Active | Active |  |  |  |  |  |  |
| COc1ccc(C[C@H](N)C(=O)N[C@H]2[C@@H](O)[C@H](n3cnc4c(N(C)C)ncnc43)O[C@@H]2CO)cc1 [PUROMYCIN] |  |  | 4 to 30 (≈ 1.89 to 14.1 µg/mL) | 4 to 30 (≈ 1.89 to 14.1 µg/mL) | 4 to 30 (≈ 1.89 to 14.1 µg/mL) | 4 to 30 (≈ 1.89 to 14.1 µg/mL) | 300 | 300 |
| COc1ccc(C[C@H](O)C(=O)N[C@H]2[C@@H](O)[C@H](n3cnc4c(N(C)C)ncnc43)O[C@@H]2CO)cc1 | Active | Active |  |  |  |  |  |  |
| COc1ccc(C[C@H](NC(C)=O)C(=O)N[C@H]2[C@@H](O)[C@H](n3cnc4c(N(C)C)ncnc43)O[C@@H]2CO)cc1 | Active | Active |  |  |  |  |  |  |
| CC(=O)N[C@H]1[C@@H](O)[C@H](n2cnc3c(N(C)C)ncnc32)O[C@@H]1CO | Active | Active |  |  |  |  |  |  |
